The structures appear in SMILES notation. Calls of active or inactive are those of the source. The calls are words filed in the database; no cut-off is given here.

In data set [1] the target is T1, Glycogen synthase kinase-3 beta (Homo sapiens, UniProt P49841). The experiment in a line: Inhibition of human recombinant GSK3-beta at 1 uM by ELISA. An outline of the steps:
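Recombinant human GSK3β (500 ng) with human tau-441 (1 μg) as substrate, in a 20 μL reaction with 10× kinase buffer stock (200 mM Tris-HCl pH 7.4, 100 mM MgCl2, 5 mM DTT) and ATP added from a 100 μM stock. Incubated 30 °C for 45 min. Phospho-tau pS396 measured by immunoassay at A450. Controls were DMSO and no-ATP.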
Target sequence in this assay (P49841 whole entry, looked up): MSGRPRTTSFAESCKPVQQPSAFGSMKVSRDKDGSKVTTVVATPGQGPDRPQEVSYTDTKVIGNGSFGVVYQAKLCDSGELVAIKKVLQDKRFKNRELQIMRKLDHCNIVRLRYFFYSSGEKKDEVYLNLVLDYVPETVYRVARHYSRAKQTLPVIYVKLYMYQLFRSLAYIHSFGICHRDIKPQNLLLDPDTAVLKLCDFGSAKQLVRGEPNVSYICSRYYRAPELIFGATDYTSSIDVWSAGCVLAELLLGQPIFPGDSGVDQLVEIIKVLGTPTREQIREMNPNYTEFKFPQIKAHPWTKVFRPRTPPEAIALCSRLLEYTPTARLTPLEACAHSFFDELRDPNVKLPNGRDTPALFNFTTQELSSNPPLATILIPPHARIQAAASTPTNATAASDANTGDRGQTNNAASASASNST

Data set [2] has as its target T1, Glycogen synthase kinase-3 beta. The experiment in a line: Inhibition of human recombinant GSK3-beta. The method, boiled down:
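10× kinase buffer stock was 200 mM Tris-HCl pH 7.4, 100 mM MgCl2, 5 mM DTT; ATP added from a 100 μM stock. Incubated 30 °C for 45 min. Tau pS396 read by immunoassay at A450. DMSO and no-ATP controls were run. IC50 taken from activity curves.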
Target sequence in this assay (P49841 whole entry): as the sequence (P49841 whole entry, looked up) above

The target in data set [3] is Cyclin-dependent kinase 2/cyclin A (Homo sapiens, UniProt P24941). The experiment in a line: Inhibition of human CDK2/Cyclin A by ELISA. Type of data set: protein-complex assay.
The target of data set [4] is Cyclin-dependent kinase 4/cyclin D1 (Homo sapiens, UniProt P11802). The experiment in a line: Inhibition of human CDK4/cyclin D1 by ELISA. Type of data set: protein-complex assay.
Chain of Cyclin-dependent kinase 4/cyclin D1 (P11802 whole entry): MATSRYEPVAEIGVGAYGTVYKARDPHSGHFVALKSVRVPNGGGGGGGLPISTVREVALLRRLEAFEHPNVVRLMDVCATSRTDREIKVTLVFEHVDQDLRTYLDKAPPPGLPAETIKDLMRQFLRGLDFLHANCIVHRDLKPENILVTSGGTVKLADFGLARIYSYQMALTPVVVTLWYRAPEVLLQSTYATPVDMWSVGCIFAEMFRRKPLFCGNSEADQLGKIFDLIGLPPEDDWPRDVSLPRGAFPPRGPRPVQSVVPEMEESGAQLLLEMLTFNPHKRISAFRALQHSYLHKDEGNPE
Chain of Cyclin-dependent kinase 4/cyclin D1 (P24385 whole entry, further chain): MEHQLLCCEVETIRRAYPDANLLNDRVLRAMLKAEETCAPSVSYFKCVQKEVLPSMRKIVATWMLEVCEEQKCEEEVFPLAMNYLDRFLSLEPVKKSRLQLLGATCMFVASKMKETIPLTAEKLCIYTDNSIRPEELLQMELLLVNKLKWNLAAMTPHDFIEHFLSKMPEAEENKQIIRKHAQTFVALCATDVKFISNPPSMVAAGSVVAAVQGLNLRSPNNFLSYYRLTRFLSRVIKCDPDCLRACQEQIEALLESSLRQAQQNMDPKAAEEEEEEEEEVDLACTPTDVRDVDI
Data set [5] deals with T1, Glycogen synthase kinase-3 beta. The experiment in a line: Inhibition of human recombinant GSK3-beta at 1 uM by ATP competitive assay. An outline of the steps:
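Recombinant human GSK3β (60 ng) with tau-441 (400 ng) in 10× buffer stock (200 mM Tris-HCl pH 7.4, 100 mM MgCl2, 5 mM DTT). Inhibitor at 1 μM final, ATP varied, 20 μL, 30 °C for 45 min. Tau pS396 measured by immunoassay at A450. Activity (% of control) versus [ATP] fitted to a simple competitive-inhibition equation to give apparent Ki.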
Target sequence in this assay (P49841 whole entry): as the sequence (P49841 whole entry, looked up) above

A short description of data set [6]: Toxicity in Zebrafish embryos assessed as induction of eyeless phenotype during gastrulation at 25 uM after 3 days. The format is tissue-based, Danio rerio, Embryo. The following applies: in vivo, 72 h. The method, boiled down:
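FLK-1:EGFP transgenic zebrafish embryos, six per well in 200 μL Holtfreter's buffer. Compound added at dome stage and embryos kept in compound solution up to 7 days. Heads examined at 1 and 3 dpf for eye phenotype. LiCl comparison: 0.3 M for 10 min, then buffer.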

As to `CCc1cc2cc(C(=O)OC)ccc2c2c1C(=O)NC2=O`, the result in data set [1] was Active. On to `COC(=O)c1ccc2cc(C)c3c(c2c1)C(=O)NC3=O`, for which, in data set [1], the outcome was Active. Same read-out and setting: as for `COC(=O)c1cccc2c3c(c(C)cc12)C(=O)NC3=O`, the entry is “Active”; as for `COC(=O)c1ccc2cc(C(C)C)c3c(c2c1)C(=O)NC3=O`, “Active”. On to `COC(=O)c1cccc2c3c(c(C(C)C)cc12)C(=O)NC3=O`, for which the result in data set [1] was Active. Same read-out and setting: with `COC(=O)c1ccc2c3c(c(C(C)C)cc2c1)C(=O)NC3=O` the entry was “Active”.

Consider `COc1ccc2cc(C)c3c(c2c1)C(=O)NC3=O`, for which the outcome in data set [1] was Active.

On to `COc1cc2c(C)cc3c(c2cc1OC)C(=O)NC3=O`, for which the outcome in data set [1] was Active. The concentration for half-maximal inhibition (IC50) in data set [2] is 270 nM; in data set [3] it was 787 nM; in data set [4], 16000 nM. Moreover, the Ki in data set [5] amounted to 259 nM. Also, in data set [6], the result was Active. Regarding `COC(=O)c1ccc2c3c(c(CC(C)OCc4ccccc4)cc2c1)C(=O)NC3=O` (stereo not drawn), in data set [1], the result was Active. The same measure, in the same setting: with `Cc1cc2ccccc2c2c1C(=O)NC2=O` the entry was “Active”; with `CCCc1cc2c(C(=O)OC)cccc2c2c1C(=O)NC2=O`, “Active”.

For the compound `CCc1cc2ccc(C(=O)OC)cc2c2c1C(=O)NC2=O`, in data set [1], the outcome was Active. As for `Cn1cc(C2=C(c3ccc(Cl)cc3Cl)C(=O)NC2=O)c2ccccc21` [SB-216763], the outcome in data set [1] was Active. In addition, the IC50 in data set [3] worked out at 269 nM; in data set [4], 32000 nM. For the same compound, the Activity result in data set [6] is “Not Active”. On to `COC(=O)c1ccc2c3c(c(CC(C)O)cc2c1)C(=O)NC3=O` (stereo not drawn), for which, in data set [1], the outcome was Active.

As to `CCc1cc2c(c3cc(OC)c(OC)cc13)C(=O)NC2=O`, the result in data set [1] was Active. Moreover, the IC50 in data set [2] stood at 92 nM; in data set [4] it was 19000 nM. Also, in data set [6], the Activity result is recorded as “Not Active”. Take `CCc1cc2c(C(=O)OC)cccc2c2c1C(=O)NC2=O`: the outcome in data set [1] was Active. Same read-out and setting: with `COC(=O)c1ccc2c3c(c(CC(C)C)cc2c1)C(=O)NC3=O` the entry was “Active”; with `CCc1c(C)c2c(c3cc(C(=O)OC)ccc13)C(=O)NC2=O`, “Active”.

Take `COC(=O)c1ccc2c3c(c(CCO)cc2c1)C(=O)NC3=O`: the result in data set [1] was Active. Regarding `COC(=O)c1cccc2c3c(c(CC(C)C)cc12)C(=O)NC3=O`, the outcome in data set [1] was Active. Further, the IC50 in data set [2] was 486 nM; in data set [4] it was 6000 nM.

For `COC(=O)c1ccc2c3c(c(C)c(C)c2c1)C(=O)NC3=O`, the outcome in data set [1] was Active. Same read-out and setting: as for `Cc1cc2ccc(Cl)cc2c2c1C(=O)NC2=O`, the entry is “Active”. For the compound `COC(=O)c1ccc2cc(CC(C)C)c3c(c2c1)C(=O)NC3=O`, in data set [1], the result was Active. Same read-out and setting: with `COC(=O)c1cccc2c3c(c(C)c(C)c12)C(=O)NC3=O` the entry was “Active”. On the same count and under the same terms, with `COC(=O)c1ccc2c3c(c(CCOCc4ccccc4)cc2c1)C(=O)NC3=O` the entry was “Active”.
